Reference: ChEMBL document CHEMBL1128580, “Synthesis and antibacterial activity of some novel 1-substituted 1,4-dihydro-4-oxo-7-pyridinyl-3-quinolinecarboxylic acids. Potent antistaphylococcal agents” (1995)
Converted amounts (≈) assume the structure as drawn.

Assays:
Type in all cases: functional
[1] = system: Bacteroides fragilis; experiment: Minimum Inhibitory concentration measured against Bacteroides fragilis ATCC 25285
In short: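 Anaerobic broth microdilution. Grown in brain heart infusion broth with 5 µg/mL hemin and 0.5 µg/mL vitamin K for 48 h at 37 °C under 5% CO₂, 10% H₂, 85% N₂. Adjusted to absorbance 0.1 at 650 nm and diluted 1:10. Final 10⁵ cells/mL; plates incubated anaerobically for 48 h at 37 °C.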

[2] = system: Escherichia coli; experiment: Minimum Inhibitory concentration measured against Escherichia coli ATCC 1-25922
In short: (§1)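 Broth microdilution on cultures kept as frozen stock, grown in Mueller Hinton II medium for 18–24 h at 37 °C. Suspension adjusted to absorbance 0.1 at 650 nm and diluted 1:10 in medium to give the inoculum. Final density 10⁵ cells/mL; plates incubated 24 h at 37 °C.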

[3] = system: Pseudomonas aeruginosa; experiment: Minimum Inhibitory concentration measured against Pseudomonas aeruginosa ATCC 27853; in short: as §1
[4] = system: Staphylococcus aureus; experiment: Minimum Inhibitory concentration measured against Staphylococcus aureus ATCC 29213; in short: as §1
[5] = system: Streptococcus pyogenes; experiment: Minimum Inhibitory concentration measured against Streptococcus pyogenes ATCC 6301
In short: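 ATCC 6301 was grown in brain heart infusion broth with 10% heat-inactivated horse serum for 18–24 h at 37 °C. Suspension brought to absorbance 0.1 at 650 nm, then diluted 1:10 in the same medium. Broth microdilution at a final 10⁵ cells/mL, incubated 24 h at 37 °C.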

[6] = system: Enterococcus faecalis; experiment: Minimum Inhibitory concentration measured against Streptococcus faecalis ATCC 29212; in short: as §1

SMILES	MIC [1] [µg/mL]	MIC [2] [µg/mL]	MIC [3] [µg/mL]	MIC [4] [µg/mL]	MIC [5] [µg/mL]	MIC [6] [µg/mL]
Cc1cc(-c2ccc3c(=O)c(C(=O)O)cn(C4CC4)c3c2)cc(C)n1	> 4	0.25 (≈ 0.748 µM)	> 4	0.06 (≈ 0.179 µM)	0.5 (≈ 1.5 µM)	0.5 (≈ 1.5 µM)
CCc1cc(-c2cc3c(cc2F)c(=O)c(C(=O)O)cn3C2CC2)ccn1	1 (≈ 2.84 µM)	0.125 (≈ 0.355 µM)	4 (≈ 11.4 µM)	0.03 (≈ 0.0851 µM)	0.25 (≈ 0.709 µM)	0.25 (≈ 0.709 µM)
O=C(O)c1cn(C2CC2)c2cc(-c3ccncc3)c(F)cc2c1=O	1 (≈ 3.08 µM)	0.03 (≈ 0.0925 µM)	2 (≈ 6.17 µM)	0.06 (≈ 0.185 µM)	0.25 (≈ 0.771 µM)	0.5 (≈ 1.54 µM)
CCn1cc(C(=O)O)c(=O)c2cc(F)c(-c3ccncc3)cc21	16 (≈ 51.2 µM)	0.125 (≈ 0.4 µM)	2 (≈ 6.4 µM)	0.25 (≈ 0.801 µM)	2 (≈ 6.4 µM)	1 (≈ 3.2 µM)
Cc1cc(-c2cc3c(cc2F)c(=O)c(C(=O)O)cn3C2CC2)cc(CN(C)C)n1	2 (≈ 5.06 µM)	0.06 (≈ 0.152 µM)	8 (≈ 20.2 µM)	0.06 (≈ 0.152 µM)	0.5 (≈ 1.26 µM)	0.5 (≈ 1.26 µM)
Cc1cc(-c2cc3c(cc2F)c(=O)c(C(=O)O)cn3C(C)(C)C)cc(C)n1	1 (≈ 2.71 µM)	0.25 (≈ 0.679 µM)	> 4	0.03 (≈ 0.0814 µM)	0.125 (≈ 0.339 µM)	0.25 (≈ 0.679 µM)
Cc1cc(-c2cc3c(cc2F)c(=O)c(C(=O)O)cn3C2CC2)cc(C)n1	0.5 (≈ 1.42 µM)	0.03 (≈ 0.0851 µM)	2 (≈ 5.68 µM)	0.008 (≈ 0.0227 µM)	0.03 (≈ 0.0851 µM)	0.06 (≈ 0.17 µM)
Cc1cc(-c2cc3c(cc2F)c(=O)c(C(=O)O)cn3C2CC2)ccn1	0.5 (≈ 1.48 µM)	0.03 (≈ 0.0887 µM)	2 (≈ 5.91 µM)	0.016 (≈ 0.0473 µM)	0.06 (≈ 0.177 µM)	0.06 (≈ 0.177 µM)
COCc1cc(-c2cc3c(cc2F)c(=O)c(C(=O)O)cn3C2CC2)cc(C)n1	1 (≈ 2.62 µM)	0.25 (≈ 0.654 µM)	8 (≈ 20.9 µM)	0.03 (≈ 0.0785 µM)	0.125 (≈ 0.327 µM)	0.125 (≈ 0.327 µM)
Cc1cc(-c2nc3c(cc2F)c(=O)c(C(=O)O)cn3C2CC2)cc(C)n1	2 (≈ 5.66 µM)	0.125 (≈ 0.354 µM)	8 (≈ 22.6 µM)	0.03 (≈ 0.0849 µM)	0.25 (≈ 0.708 µM)	0.125 (≈ 0.354 µM)
O=C(O)c1cn(C2CC2)c2cc(-c3cccnc3)c(F)cc2c1=O	0.5 (≈ 1.54 µM)	0.008 (≈ 0.0247 µM)	1 (≈ 3.08 µM)	0.016 (≈ 0.0493 µM)	0.125 (≈ 0.385 µM)	0.25 (≈ 0.771 µM)
CNCc1cc(-c2cc3c(cc2F)c(=O)c(C(=O)O)cn3C2CC2)cc(C)n1	2 (≈ 5.24 µM)	0.016 (≈ 0.0419 µM)	1 (≈ 2.62 µM)	0.125 (≈ 0.328 µM)	0.25 (≈ 0.655 µM)	0.2 (≈ 0.524 µM)
CNn1cc(C(=O)O)c(=O)c2cc(F)c(-c3cc(C)nc(C)c3)cc21	> 4	0.25 (≈ 0.732 µM)	> 4	0.06 (≈ 0.176 µM)	1 (≈ 2.93 µM)	0.5 (≈ 1.46 µM)
Cc1cc(-c2ccc3c(=O)c(C(=O)O)cn(C4CC4)c3c2F)cc(C)n1	–	0.06 (≈ 0.17 µM)	–	0.008 (≈ 0.0227 µM)	–	–
Cc1cc(-c2c(F)c(F)c3c(=O)c(C(=O)O)cn(C4CC4)c3c2F)cc(C)n1	0.5 (≈ 1.29 µM)	0.13 (≈ 0.335 µM)	8 (≈ 20.6 µM)	0.008 (≈ 0.0206 µM)	0.03 (≈ 0.0773 µM)	0.06 (≈ 0.155 µM)
CCn1cc(C(=O)O)c(=O)c2cc(F)c(-c3cc(C)nc(C)c3)cc21	2 (≈ 5.88 µM)	0.06 (≈ 0.176 µM)	4 (≈ 11.8 µM)	0.03 (≈ 0.0881 µM)	0.25 (≈ 0.735 µM)	0.25 (≈ 0.735 µM)
Cc1ccc(-c2cc3c(cc2F)c(=O)c(C(=O)O)cn3C2CC2)c(C)n1	4 (≈ 11.4 µM)	0.5 (≈ 1.42 µM)	> 16	1 (≈ 2.84 µM)	8 (≈ 22.7 µM)	4 (≈ 11.4 µM)
Cc1cc(-c2cc3c(cc2F)c(=O)c(C(=O)O)cn3C2CC2)c(C)c(C)n1	4 (≈ 10.9 µM)	0.125 (≈ 0.341 µM)	8 (≈ 21.8 µM)	0.06 (≈ 0.164 µM)	0.25 (≈ 0.682 µM)	0.5 (≈ 1.36 µM)
Cc1cc(-c2cc3c(cc2F)c(=O)c(C(=O)O)cn3C2CC2)cc(CO)n1	1 (≈ 2.71 µM)	0.06 (≈ 0.163 µM)	4 (≈ 10.9 µM)	0.03 (≈ 0.0814 µM)	0.06 (≈ 0.163 µM)	0.125 (≈ 0.339 µM)
Cc1ccc(-c2cc3c(cc2F)c(=O)c(C(=O)O)cn3C2CC2)cn1	0.25 (≈ 0.739 µM)	0.03 (≈ 0.0887 µM)	2 (≈ 5.91 µM)	0.03 (≈ 0.0887 µM)	0.25 (≈ 0.739 µM)	0.25 (≈ 0.739 µM)
Cc1cc(-c2cc3c(cc2F)c(=O)c(C(=O)O)cn3-c2ccc(F)cc2)cc(C)n1	1 (≈ 2.46 µM)	0.125 (≈ 0.308 µM)	4 (≈ 9.84 µM)	0.125 (≈ 0.308 µM)	1 (≈ 2.46 µM)	1 (≈ 2.46 µM)
CCNCc1cc(-c2cc3c(cc2F)c(=O)c(C(=O)O)cn3C2CC2)cc(C)n1	8 (≈ 20.2 µM)	0.06 (≈ 0.152 µM)	8 (≈ 20.2 µM)	0.5 (≈ 1.26 µM)	0.5 (≈ 1.26 µM)	2 (≈ 5.06 µM)
Cc1cncc(-c2cc3c(cc2F)c(=O)c(C(=O)O)cn3C2CC2)c1	0.25 (≈ 0.739 µM)	0.06 (≈ 0.177 µM)	2 (≈ 5.91 µM)	0.016 (≈ 0.0473 µM)	0.06 (≈ 0.177 µM)	0.125 (≈ 0.369 µM)
O=C(O)c1cn(C2CC2)c2cc(N3CCNCC3)c(F)cc2c1=O [CIPROFLOXACIN]	2 (≈ 6.04 µM)	–	–	0.25 (≈ 0.754 µM)	0.25 (≈ 0.754 µM)	0.5 (≈ 1.51 µM)
CCn1cc(C(=O)O)c(=O)c2ccc(-c3cc(C)nc(C)c3)cc21 [DIMETHYLROSOXACIN]	16 (≈ 49.6 µM)	0.25 (≈ 0.776 µM)	2 (≈ 6.2 µM)	0.25 (≈ 0.776 µM)	32 (≈ 99.3 µM)	1 (≈ 3.1 µM)
CCn1cc(C(=O)O)c(=O)c2cc(F)c(N3CCNCC3)cc21 [NORFLOXACIN]	8 (≈ 25.1 µM)	0.125 (≈ 0.391 µM)	2 (≈ 6.26 µM)	2 (≈ 6.26 µM)	4 (≈ 12.5 µM)	4 (≈ 12.5 µM)
CCn1cc(C(=O)O)c(=O)c2ccc(-c3ccncc3)cc21 [ROSOXACIN]	8 (≈ 27.2 µM)	0.125 (≈ 0.425 µM)	16 (≈ 54.4 µM)	0.5 (≈ 1.7 µM)	16 (≈ 54.4 µM)	16 (≈ 54.4 µM)
Cc1cc(-c2c(F)cc3c(=O)c(C(=O)O)cn(C4CC4)c3c2F)cc(C)n1 [WIN-57294]	0.125 (≈ 0.338 µM)	0.06 (≈ 0.162 µM)	4 (≈ 10.8 µM)	0.008 (≈ 0.0216 µM)	0.016 (≈ 0.0432 µM)	0.06 (≈ 0.162 µM)
